# High-throughput results from PubChem.
# KCNQ1 inh = inhibitors of human KCNQ1 channel, primary screen, cell-based, thallium flux, high-throughput; B-score at 10 µM; 310,000 compounds, 1.3% hits; CHO-K1 KCNQ1, FluxOR thallium flux fluorescence; stronger effect = higher value;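 active = compounds whose thallium flux B-score, printed positive for inhibition, exceeds three library SD while starting fluorescence stays within three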;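 note: channel opened by potassium depolarization with thallium stimulus after 20 min compound exposure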
# hERG rescue = hERG rescue from dofetilide block, primary screen, cell-based, CHO-hERG, FluxOR thallium flux, dofetilide IC70. Voltage-gated inwardly rectifying potassium channel KCNH2 (Homo sapiens), Q12809. dofetilide IC70 present. 310,000 compounds, 0.51% hits. activation (rescue from dofetilide block), less the hit threshold, % at 10 µM;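 active = activation above the mean of controls blocked by dofetilide plus 5 SD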;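 note: thallium influx through hERG after potassium depolarization seen as dye fluorescence rise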
# KCNK3 block = human KCNK3 channel inhibitors, primary screen, CHO cells, FluxOR thallium flux, B-score | Potassium channel subfamily K member 3 (Homo sapiens), O14649 | FluxOR fluorescence; stronger effect = lower value | B-score at 10 µM | 340,000 compounds, 0.84% hits | AID 602410, 2012;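 active = B-score under library mean minus 4 SD, starting fluorescence ratio at most library mean plus 5 SD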;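 note: more negative B-score means stronger inhibition of thallium flux through KCNK3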
# Target sequence (O14649 whole entry, looked up): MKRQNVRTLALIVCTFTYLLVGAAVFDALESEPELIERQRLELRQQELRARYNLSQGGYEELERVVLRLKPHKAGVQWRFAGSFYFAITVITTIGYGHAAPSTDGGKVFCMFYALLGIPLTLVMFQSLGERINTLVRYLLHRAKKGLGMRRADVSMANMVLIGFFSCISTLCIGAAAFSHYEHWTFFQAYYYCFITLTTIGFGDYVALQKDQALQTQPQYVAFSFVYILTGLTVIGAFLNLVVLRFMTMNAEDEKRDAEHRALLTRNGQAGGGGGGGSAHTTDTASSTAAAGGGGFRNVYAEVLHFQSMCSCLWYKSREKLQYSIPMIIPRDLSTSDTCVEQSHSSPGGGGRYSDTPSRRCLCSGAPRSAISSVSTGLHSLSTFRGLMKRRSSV
# KCNK9 block = KCNK9 potassium channel inhibitors, primary screen, HEK293 cells, thallium flux; Potassium channel subfamily K member 9 (Homo sapiens), Q9NPC2; B-score at 10 µM; 310,000 compounds, 1.2% hits; FluxOR thallium flux fluorescence; stronger effect = lower value;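 active = ratio B-score over 3 SD below the library mean, with starting fluorescence within 5 SD of its mean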;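 note: negative B-score means less thallium flux so channel inhibition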
# KCNQ1 act = potentiators or activators of KCNQ1 channel, primary screen, cell-based, thallium flux, high-throughput. CHO-K1 KCNQ1, thallium flux FluxOR fluorescence; stronger effect = higher value. B-score at 10 µM. 310,000 compounds, 0.35% hits;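 active = fluorescence ratio B-score, a plate-corrected score, at least three library SD, with initial intensity B-score within 5 SD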
#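 Material: CHO-K1 cells stably expressing KCNQ1. Medium: assay buffer for compound exposure, DMSO matched across wells. Reagent: K+/Tl+ depolarizing stimulus. Compound dosing: single-concentration screen. Times: 37 °C overnight plating, 90-min dark dye load, 20-min compound pretreatment. Technique: FluxOR Tl+ flux fluorescence.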
# KCNK3 confirm = retest of human KCNK3 channel inhibitors, confirmation, CHO cells, FluxOR thallium flux, triplicate; shares compounds with KCNK3 block; FluxOR fluorescence; 0% buffer, 100% carvedilol maximal block; ratio percent of control, % at 10 µM; 2,400 compounds, 99% hits;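 active = ratio percent of control, averaged over triplicates, above buffer control mean plus 5 SD, cut at about 64% in these data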;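 note: ratio is the fluorescence rise from min to max over baseline after thallium stimulus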
# KCNK3 uninduced = thallium flux inhibition in non-induced cells, primary screen, counter-screen for KCNK3 inhibitor project, cell-based, non-induced KCNK3 line, FluxOR thallium, triplicate. thallium flux ratio (lower = more inhibition) at 10 µM. 2,400 compounds, 40% hits. shares compounds with KCNK3 block. non-induced KCNK3 parental cells; stronger effect = lower value. AID 651747, 2012;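 active = thallium flux ratio, averaged over three wells, more than 5 SD below the buffer control mean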;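 note: host cells are CHO cells without KCNK3 induction; ratio is peak minus trough fluorescence over baseline then normalized to buffer controls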
# Starred values were filed as active, the others as inactive; i = inactive; · = no result given. Hits are enriched below; roughly 3.1% of the tested compounds scored in any of these assays.
SMILES,KCNQ1 inh,hERG rescue,KCNK3 block,KCNK9 block,KCNQ1 act,KCNK3 confirm,KCNK3 uninduced
Cc1sc2ncnc(NCC(c3ccccc3)N(C)C)c2c1C (stereo not given),i,-8,i,i,i,·,·
CCCCOc1ccc(C2C3CN(C(=O)OCC)CC=C3C(C#N)=C(N)C2(C#N)C#N)cc1OC (stereo not given),i,-12,i,i,i,·,·
COc1cccc(NC(=O)CN2C(=O)COc3ccc(Cl)cc32)c1,i,-7,-9.8*,i,i,101*,i
COc1ccccc1OCCCn1c(C)c(C#N)c2ccccc21,i,-9,-10*,i,i,119*,0.16*
CCOc1ccccc1NC(=O)c1cc(-c2cc(OC)c(OC)c(OC)c2)nc2ccccc12,i,-21,-9.7*,i,i,132*,0.093*
Cc1cc(C)c2nc(-c3cccc(Cl)c3)c(C)c(C(=O)N3CCOCC3)c2c1,i,-13,-9.5*,-7.4*,i,122*,0.15*
COC(=O)CN(c1nc(C)c(Br)c(OC)n1)S(=O)(=O)c1ccc(C)cc1,i,-1,i,i,i,·,·
CCCCN(C)Cc1c(C)[nH]c2ccc(OCC)cc2c1=O,i,-6,i,i,i,·,·
COc1ccc(NC(=O)c2ccc(N3CCCC3=O)cc2)cc1Cl,·,·,i,·,·,·,·
Cn1c(Cl)c(/C=N/OC(=O)c2ccc(Cl)cc2)c2ccccc21,i,-14,i,i,i,·,·
Cc1ccccc1NC(C)C(=O)N/N=C/c1ccccc1OCc1cccc(Br)c1 (stereo not given),i,-10,-11*,i,i,92*,0.16*
CC(C)N(C(=O)CSc1nc(Cc2ccccc2)nc2ccccc12)C(C)C,i,-10,-9.5*,i,i,96*,i
CC(C)(C)OC(=O)n1cc(/C=N/NC(=O)c2ccco2)c2ccccc21,i,-9,-9.2*,i,i,108*,i
CCC(C)c1ccccc1N1CC(C(=O)N2CCN(C(=O)c3ccco3)CC2)CC1=O (stereo not given),·,·,i,·,·,·,·
C=CCN(C(=O)Nc1ccc(OC)cc1)c1nnc(-c2ccncc2)s1,i,-6,-9.5*,i,i,94*,i
Cc1nn(-c2ccccc2)c(C)c1/C=N/NC(=O)c1cc(-c2cccs2)[nH]n1,i,-8,i,i,i,·,·
O=C1c2ccccc2C(=O)N1CCCn1c2ccc(Cl)cc2c2nc3ccccc3nc21,·,·,i,·,·,·,·
O=C(NCCc1cn2ccccc2n1)c1cc(COc2ccc3ncccc3c2)on1,i,-27,-14*,i,i,130*,i
CCOC(=O)c1c(NC(=O)CSc2nnnn2-c2ccc3c(c2)OCO3)sc(C)c1C,i,-6,i,i,i,·,·
CCOC(=O)c1c(N)sc2c1CCSC2,i,-8,-9.6*,i,i,72*,i
Cc1cc2oc(=O)cc(CN(C)Cc3ccccc3)c2cc1C(C)C,7*,-9,-8.9*,i,i,99*,0.14*
COc1ccc2c(c1)CCCC21NC(=O)N(CC(=O)N2CC(C)OC(C)C2)C1=O (stereo not given),·,·,i,·,·,·,·
COc1ccccc1N1C(=O)C2C(C(=O)c3ccccc3)=NN(c3ccccc3OC)C2C1=O (stereo not given),i,2,i,i,i,·,·
CC(C)(C)c1ccc(C(=O)OCC(=O)NC2CC2)cc1,·,·,i,·,·,·,·
COc1ccc(C2CC(=O)c3cnn(-c4nc(C)cc(C)n4)c3C2)cc1 (stereo not given),i,-10,i,i,i,·,·
SMILES,KCNQ1 inh,hERG rescue,KCNK3 block,KCNK9 block,KCNQ1 act,KCNK3 confirm,KCNK3 uninduced
O=C(Nc1ccccc1)C1=C(O)CC(c2ccoc2)CC1=Nc1ccccc1 (stereo not given),i,-8,-8.8*,i,i,113*,0.16*
O=[N+]([O-])c1ccc(/C=C/c2ccc3ccccc3n2)cc1,i,-4,-9.2*,i,i,94*,i
Cc1nn(S(=O)(=O)c2ccc(Cl)cc2)c(C)c1Sc1ccc([N+](=O)[O-])cc1,i,-23,i,i,i,·,·
N#Cc1nc(COc2ccc(Cl)cc2)oc1NCc1ccc2c(c1)OCO2,i,-9,-11*,i,i,138*,0.16*
c1ccc(CNc2nc(N3CCN(Cc4ccccc4)CC3)nc3ccccc23)cc1,12*,-28,-10*,i,i,113*,i
COc1ccc(OC)c(-c2csc(NC(=O)C3=COCCO3)n2)c1,i,-15,-9.1*,i,i,91*,i
COc1ccc(OC)c(NC(=O)CN2C(=O)COc3ccc(S(=O)(=O)N4CCCC4)cc32)c1,i,-6,-10*,i,i,96*,i
CCC(C)NCCOc1cc(C)cc(C)c1C (stereo not given),i,-19,i,i,i,·,·
NCCCC(=O)N1c2ccccc2Sc2ccc(Cl)cc21,i,-3,i,i,i,·,·
O=C(Nc1ccc(Cl)c(S(=O)(=O)N2CCOCC2)c1)c1ccccn1,i,-8,i,i,i,·,·
Nc1nonc1-n1nnc(C(=O)N/N=C/c2cc(Br)ccc2O)c1CNc1ccccc1,i,-23,-10*,i,i,82*,i
CCCc1nc2oc3c(Cl)ncnc3c2c2c1CCCC2,i,-4,i,i,i,·,·
O=C(C[n+]1cc(-c2ccccc2)n2c1CCCCC2)c1ccc(Cl)cc1,i,-9,i,i,i,·,·
CC(=O)Oc1c(/C=C(\C#N)C(N)=O)[nH]c2ccccc12,i,-12,-9*,i,i,101*,0.14*
CCOc1ccc(-c2nc(CSCC(=O)N3CCN(c4cccc(OC)c4)CC3)c(C)o2)cc1,i,-15,-12*,i,i,138*,0.15*
C/C(=N\Nc1nc(N2CCCCC2)nc(N2CCOCC2)n1)c1ccccc1O,i,-9,-9.1*,i,i,104*,i
